The IC50 is the midpoint of a concentration-inhibition curve. A low value points to inhibition by little substance.

From ChEMBL document CHEMBL2040832, “Design and synthesis of new (E)-cinnamic N-acylhydrazones as potent antitrypanosomal agents” (Eur J Med Chem, 2012) come the findings set out here.

The subject of data set [1] is Trypanosoma cruzi. Nature of the data set: Antitrypanosomal activity against Trypanosoma cruzi Tulahuen C2C4 intracellular amastigotes infected in rat L6 cells after 4 days by photometry. The following applies: Tulahuen C2C4, L6, 96 h. Format: functional, organism-based. Summed up:
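L6 rat myoblasts seeded at 2000 cells/well in RPMI 1640 with 10% FBS and 2 mM L-glutamine; after 24 h infected with 5000 T. cruzi Tulahuen C2C4 LacZ trypomastigotes. At 48 h medium replaced with seven 3-fold serial drug dilutions spanning 0.123 to 90 µg/mL.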

Data set [2] concerns Trypanosoma cruzi. Nature of the data set: Antitrypanosomal activity against bloodstream form of Trypanosoma cruzi Y trypomastigotes infected in Swiss mouse. The data set is classed as functional, organism-based.
A short description of data set [3]: Selectivity index, ratio of IC50 for mouse J774 cells to IC50 for bloodstream form of Trypanosoma cruzi trypomastigote. The data set is classed as toxicity, cell-based. As to conditions: read-out: Ratio IC50.
In data set [4] the target is T1, Cruzipain (Trypanosoma cruzi, UniProt P25779). Nature of the data set: Inhibition of Trypanosoma cruzi C-terminally truncated cruzain expressed in Escherichia coli using Z-Phe-Arg-AMC as substrate incubated for 5 mins prior to substrate addition by spectrofluorometry. A digest of the protocol: (§1)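 Purified C-terminally truncated cruzain from E. coli (M15 or DH5a), 0.64 nM, in 50 mM sodium phosphate, 100 mM NaCl, 5 mM EDTA, 5 mM DTT, pH 6.5, preincubated with inhibitor 5 min at room temperature before Z-Phe-Arg-AMC. AMC release followed by fluorescence (ex 355, em 460 nm). IC₅₀ by nonlinear regression from ≥7 concentrations giving 20–85% inhibition, relative to uninhibited activity.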
T1 sequence (P25779 whole entry, the tested form may be a part): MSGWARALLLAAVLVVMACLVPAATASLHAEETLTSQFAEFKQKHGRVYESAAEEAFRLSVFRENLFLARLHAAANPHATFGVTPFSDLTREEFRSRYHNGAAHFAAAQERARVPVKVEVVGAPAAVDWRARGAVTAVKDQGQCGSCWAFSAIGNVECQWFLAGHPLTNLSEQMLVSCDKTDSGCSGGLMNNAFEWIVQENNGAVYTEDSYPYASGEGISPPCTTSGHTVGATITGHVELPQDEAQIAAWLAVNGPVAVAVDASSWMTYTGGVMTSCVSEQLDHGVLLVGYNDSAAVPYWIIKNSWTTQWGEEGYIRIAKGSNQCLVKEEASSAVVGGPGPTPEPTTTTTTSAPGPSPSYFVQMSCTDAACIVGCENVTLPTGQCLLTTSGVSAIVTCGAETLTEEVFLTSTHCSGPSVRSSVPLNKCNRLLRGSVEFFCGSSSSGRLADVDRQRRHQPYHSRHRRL

For another data set, the system named is J774. Nature of the data set: Cytotoxicity against mouse J774 cells after 18 hrs by MTT assay. The following applies: J774, 18 h. The data set is classed as cell-based. A digest of the protocol: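 J774 macrophages plated at 2.5 × 10⁶ cells/mL for 1 h (5% CO₂, 37 °C), non-adherent cells washed off with RPMI 1640. Adherent cells exposed to compounds (0.1–[…]), medium alone or 3% Tween 20 in triplicate for 18 h; MTT added for 4 h, formazan dissolved in DMSO, absorbance at 540 nm; LC₅₀ reported.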
(In general: Tetrazolium assays rely on reduction of a dye to a coloured formazan, in cell work by metabolically active cells.)

Data set [5] addresses T1, Cruzipain. Nature of the data set: Inhibition of Trypanosoma cruzi cruzain. A digest of the protocol:
as §1

Molecules are shown by their SMILES.

With `O=C(/C=C/c1ccccc1)N/N=C/c1ccc([N+](=O)[O-])cc1`, the IC50 was 81 µM in the data set on Trypanosoma cruzi [1] and above 1100 µM with Trypanosoma cruzi [2].
Turning to `O=C(/C=C/c1ccccc1)N/N=C/c1ccccc1O`, the selectivity ratio in data set [3] was 71. Further, the half-inhibitory concentration (IC50) is 6.6 µM in the data set with Trypanosoma cruzi [1], 52.2 µM at Cruzipain [4], 420 µM in the data set with J774 and 5.9 µM with Trypanosoma cruzi [2].
On to `O=C(/C=C/c1ccccc1)N/N=C/c1ccc(F)cc1`, for which the IC50 in the data set with Trypanosoma cruzi [1] is above 100 µM; with Trypanosoma cruzi [2] it was above 1100 µM.
`O=C(/C=C/c1ccc2c(c1)OCO2)c1ccc(Br)cc1` displayed an IC50 at Cruzipain [5] of 20 µM.
Turning to `COc1ccc(/C=C/C(=O)N/N=C/c2ccccc2O)cc1OC`, in the data set on Trypanosoma cruzi [2], the IC50 came to 65 µM.
Regarding `O=C(N/N=C/c1ccccc1O)c1ccc2ccccc2c1`, it took 93 µM to reach half-maximal inhibition in the data set on Trypanosoma cruzi [2] (IC50).
As to `O=C(/C=C/c1ccccc1)N/N=C/c1ccc2c(c1)OCO2`, the IC50 in the data set on Trypanosoma cruzi [1] is 61 µM; in the data set on Trypanosoma cruzi [2], above 1100 µM.
For `COc1ccc(/C=N/NC(=O)/C=C/c2ccccc2)cc1`, the half-maximal inhibitory concentration (IC50) was above 100 µM with Trypanosoma cruzi [1] and above 1100 µM in the data set on Trypanosoma cruzi [2].
`COc1cc(/C=N/NC(=O)/C=C/c2cc(OC)c(OC)c([N+](=O)[O-])c2)cc([N+](=O)[O-])c1O`: the selectivity ratio in data set [3] amounted to 116. For the same compound, the concentration for half-maximal inhibition (IC50) on Cruzipain [4] is 44.7 µM; in the data set with J774 it was 1860 µM; in the data set on Trypanosoma cruzi [2], 16 µM.
With `COc1cc(/C=N/NC(=O)/C=C/c2ccc3c(c2)OCO3)cc([N+](=O)[O-])c1O`, the IC50 in the data set with Trypanosoma cruzi [2] is above 1100 µM.
For the compound `COc1cc(/C=C/C(=O)N/N=C/c2ccccc2O)cc(OC)c1OC`, in the data set with Trypanosoma cruzi [2], the IC50 is 78.8 µM.
In the data set on Trypanosoma cruzi [2], `O=C(/C=C/c1ccccc1)N/N=C/c1ccc(Br)cc1` had an IC50 above 1100 µM.
On to `O=C(/C=C/c1ccccc1)N/N=C/c1ccc(O)cc1`, for which the IC50 was above 100 µM in the data set with Trypanosoma cruzi [1] and above 1100 µM in the data set with Trypanosoma cruzi [2].
In the case of `O=C(/C=C/c1ccc2c(c1)OCO2)N/N=C/c1ccccc1O`, the selectivity ratio in data set [3] is 50. Besides, the results for the IC50 against Cruzipain [4], in the data set with J774 and with Trypanosoma cruzi [2] were 74.8 µM, 281 µM and 5.6 µM, respectively.
`COc1cc(/C=C/C(=O)N/N=C/c2ccccc2)cc([N+](=O)[O-])c1O` registered an IC50 with Trypanosoma cruzi [2] of 79 µM.
As to `COc1cc(/C=N/NC(=O)/C=C/c2ccccc2)cc(OC)c1OC`, the IC50 turned out to be 70 µM with Trypanosoma cruzi [1] and 71 µM with Trypanosoma cruzi [2].
Consider `O=C(/C=C/c1ccccc1)N/N=C/c1ccc(O)c(O)c1`, for which the half-inhibitory concentration (IC50) with Trypanosoma cruzi [1] was above 100 µM; in the data set with Trypanosoma cruzi [2], 107 µM.
`COc1cc(/C=N/NC(=O)c2ccc3ccccc3c2)cc([N+](=O)[O-])c1O` gave an IC50 in the data set with Trypanosoma cruzi [2] of 93 µM.
In the case of `COc1ccc(/C=N/NC(=O)/C=C/c2ccccc2)cc1O`, the IC50 is above 100 µM in the data set with Trypanosoma cruzi [1] and above 1100 µM in the data set with Trypanosoma cruzi [2].
As for `COc1cc(/C=C/C(=O)N/N=C/c2ccccc2O)cc([N+](=O)[O-])c1OC`, in data set [3], the selectivity ratio stood at 32. Further, the IC50 against Cruzipain [4] worked out at 83.9 µM; in the data set with J774 it was 550 µM; in the data set with Trypanosoma cruzi [2] it was 17 µM.
The compound `COc1ccc(/C=C/C(=O)N/N=C/c2cc(OC)c(O)c([N+](=O)[O-])c2)cc1OC` displayed an IC50 with Trypanosoma cruzi [2] above 1100 µM.
With `O=C(/C=C/c1ccccc1)N/N=C/c1ccccc1`, the IC50 in the data set with Trypanosoma cruzi [1] was above 100 µM; in the data set on Trypanosoma cruzi [2] it was above 1100 µM.
Consider `COc1cc(/C=N/NC(=O)/C=C/c2cc(OC)c(OC)c(OC)c2)cc([N+](=O)[O-])c1O`, for which the selectivity ratio in data set [3] stood at 134. In addition, the concentration for half-maximal inhibition (IC50) at Cruzipain [4] worked out at 45.9 µM; in the data set on J774, 2410 µM; with Trypanosoma cruzi [2] it was 18 µM.
Take `COc1ccc(/C=N/NC(=O)/C=C/c2ccccc2)cc1OC`: the IC50 was above 100 µM with Trypanosoma cruzi [1] and above 1100 µM in the data set on Trypanosoma cruzi [2].
As for `O=C(CCc1ccccc1)N/N=C/c1ccccc1O`, the selectivity ratio in data set [3] was 90. Moreover, the 50% inhibitory concentration (IC50) is above 100 µM at Cruzipain [4], 1630 µM with J774 and 18 µM in the data set with Trypanosoma cruzi [2].
With `COc1cc(/C=N/NC(=O)/C=C/c2ccccc2)cc([N+](=O)[O-])c1O`, the IC50 in the data set with Trypanosoma cruzi [1] is 40 µM; with Trypanosoma cruzi [2], above 1100 µM.
`O=C(Cn1ccnc1[N+](=O)[O-])NCc1ccccc1` [BENZNIDAZOLE]: the selectivity ratio in data set [3] was 356. For the same compound, the IC50 is 0.122 µM in the data set on Trypanosoma cruzi [1], 3840 µM with J774 and 10.8 µM in the data set with Trypanosoma cruzi [2].
As to `O=C(/C=C/c1ccccc1)N/N=C/c1ccc(Cl)cc1`, the results for the IC50 in the data set with Trypanosoma cruzi [1] and in the data set on Trypanosoma cruzi [2] were above 100 µM and above 1100 µM, respectively.
For `COc1ccc2cc(O)c(C(=O)N/N=C/c3c(O)ccc4ccccc34)cc2c1`, on Cruzipain [5], the IC50 came to 0.6 µM.
The compound `COc1cc(/C=N/NC(=O)CCc2ccccc2)cc([N+](=O)[O-])c1O` gave a concentration for half-maximal inhibition (IC50) in the data set with Trypanosoma cruzi [2] above 1100 µM.
For `COc1cc(/C=N/NC(=O)/C=C/c2ccccc2)ccc1O`, the values for the half-inhibitory concentration (IC50) with Trypanosoma cruzi [1] and in the data set with Trypanosoma cruzi [2] were 73 µM and 127 µM, respectively.
